The list is not random: actives were taken first. Their share in the collection is about 1.2%.
FN deposit inh: fibronectin deposition inhibition; AH1F fibroblasts, Alexa488-fibronectin deposition fluorescence, overnight; inhibition, % at 12.6 µM; 0.086% of 350,000 active;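 active = mean inhibition across replicates of 30% or more, regardless of how many single replicates reach that level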;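 note: positive control wells lacked labelled fibronectin entirely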
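Material: AH1F fibroblasts assembling fluorescent fibronectin matrix; amount: 10000 AH1F cells/well; medium: DMEM, 2% serum; reagent: Alexa488-fibronectin, 24 nM final in well; dosing: single compound dose, delivered by pin transfer; incubation: 1 h adhesion, overnight exposure; detection: fluorescence after three HBSS washes, excitation 485 nm, emission 525 nm; measure: fibronectin deposition inhibition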
APOBEC3A inh: blocks human APOBEC3A ssDNA deamination. 0.41% of 330,000 active. AID 493011. inhibition, % at 20 µM. P31941. recombinant A3A, FAM/TAMRA ssDNA deamination fluorescence;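 active = at least 40% inhibition at 20 µM here, with at most 30% in a related deaminase screen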;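 note: plate controls were A3A with DMSO for no effect and wells lacking A3A enzyme for full effect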
Target sequence (P31941 whole entry, looked up): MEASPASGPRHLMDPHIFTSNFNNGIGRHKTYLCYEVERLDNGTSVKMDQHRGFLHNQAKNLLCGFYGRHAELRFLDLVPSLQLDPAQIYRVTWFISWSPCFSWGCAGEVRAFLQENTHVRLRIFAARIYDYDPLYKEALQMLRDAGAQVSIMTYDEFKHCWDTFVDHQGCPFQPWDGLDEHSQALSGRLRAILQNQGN
ABHD5-PLIN5 inh: ABHD5-PLIN5 protein interaction inhibition. Split G. princeps luciferase complementation, luminescence, 4 h. 0.78% of 360,000 active. AID 602281. inhibition, % at 4 µM;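 active = inhibition above the mean inhibition across every tested compound plus 3 SD, cut at about 22% in these data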;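 note: 0% = DMSO only wells and the 100% control is not disclosed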
A3G deaminase: inhibitors of human APOBEC3G DNA deaminase; recombinant A3G, ssDNA deamination FAM/TAMRA fluorescence; inhibition, % at 20 µM; 0.28% of 330,000 active; AID 493012;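 active = inhibition of at least 40% at 20 µM, with no more than 30% in the related APOBEC3A deaminase screen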;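 note: plate controls were DMSO wells with A3G for no effect and wells lacking A3G enzyme for full effect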
Target sequence (Q9HC16 whole entry, looked up): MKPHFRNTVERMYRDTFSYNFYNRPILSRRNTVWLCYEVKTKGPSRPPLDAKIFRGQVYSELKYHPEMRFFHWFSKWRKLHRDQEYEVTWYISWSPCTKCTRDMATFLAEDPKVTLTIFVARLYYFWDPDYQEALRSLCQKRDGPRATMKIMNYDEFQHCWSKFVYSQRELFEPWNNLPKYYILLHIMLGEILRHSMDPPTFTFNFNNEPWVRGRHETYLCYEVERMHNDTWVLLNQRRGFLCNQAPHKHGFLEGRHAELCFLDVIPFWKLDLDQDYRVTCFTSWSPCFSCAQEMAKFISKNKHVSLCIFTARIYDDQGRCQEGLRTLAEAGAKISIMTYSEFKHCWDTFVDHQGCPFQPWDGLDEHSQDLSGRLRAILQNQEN
ABHD5 PLIN5 conf: confirmation of human ABHD5-PLIN5 interaction inhibitors; 67% of 2,200 active; inhibition, % at 4 µM; shares compounds with ABHD5-PLIN5 inh; AID 651612; biochemical ABHD5-PLIN5 interaction, luminescence; in the data active = inhibition above about 23%;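 note: 0% = DMSO vehicle wells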
HNF4 counter: HNF4 split-luciferase signal hit, counter-screen. shares compounds with ABHD5-PLIN5 inh. HNF4 dimerization, luminescence, biochemical. inhibition, % at 4 µM. 77% of 2,200 active. AID 651674;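 active = mean inhibition across replicate wells exceeding the computed hit threshold, cut at about 13% in these data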;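 note: light from luciferase halves that rejoin when HNF4 fusion proteins dimerize; 0% = DMSO only wells and the 100% control is not given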
* = called active by the depositor; nt = no result given.

SMILES	FN deposit inh	APOBEC3A inh	ABHD5-PLIN5 inh	A3G deaminase	ABHD5 PLIN5 conf	HNF4 counter
COCC(=O)Nc1ccc2c(c1)C(=O)N(C)[C@H]1CC[C@@H](CC(=O)OC)O[C@H]1CO2	-0.3	nt	nt	nt	nt	nt
CC(C)NC(=O)N(C)C[C@@H]1Oc2ccc(NC(=O)c3ccncc3)cc2CC(=O)N([C@@H](C)CO)C[C@H]1C	9.4	nt	nt	nt	nt	nt
CCOC(=O)c1c(C)oc2c1c(CN1CCN(CCO)CC1)c(O)c1ccccc12	4.0	nt	35.3*	nt	63.5*	25.0*
C/C(=N\NC1=NCCN1)c1ccccc1	-3.3	-0.1	-1.3	-4.7	nt	nt
COc1cc(CNC(C)(C)CO)cc(Br)c1OCc1ccc(Cl)cc1	4.8	-2.5	28.0*	-10.1	13.1	0.1
O=C(C[C@@H]1C[C@H]2c3cc(NS(=O)(=O)c4ccc(F)cc4)ccc3O[C@H]2[C@@H](CO)O1)NCc1ccncc1	-9.4	nt	nt	nt	nt	nt
O=C(c1cccnc1)N1CC2(C1)[C@@H](c1ccccc1)[C@H](CO)N2Cc1cccnc1	0.4	nt	nt	nt	nt	nt
Cc1cccn2c(=O)c3cc(C(=O)NCCc4ccccc4)c(=N)n(Cc4ccco4)c3nc12	0.6	0.6	25.5*	-3.1	6.0	17.0*
O=C(CN1C(=O)c2ccccc2S1(=O)=O)Nc1ccccc1C(=O)NCc1ccco1	nt	-3.1	-7.8	-6.0	nt	nt
CCOC(=O)/C=C1\CN(C(C)c2ccccc2)S(=O)(=O)c2ccccc21 (configuration not stated)	-0.9	1.7	58.8*	1.3	7.1	4.2
CN(C)CC(=O)N1[C@@H](CO)[C@H](c2ccccc2)C12CN(CC1CC1)C2	-1.8	nt	nt	nt	nt	nt
CCN(CC)c1ccc(/C=C2/SC(=O)N(C(C)C)C2=O)o1	13.1	nt	93.0*	nt	73.2*	109.5*
CCOC(=O)C1=C(C)c2ccccc2OC1(CC)C(=O)OCC (configuration not stated)	-7.8	1.3	-14.5	-0.7	nt	nt
CO[C@@H]1CN(C)C(=O)c2ccc(NC(=O)c3ccccc3)cc2OC[C@@H](C)N(C(=O)C2CC2)C[C@@H]1C	-3.0	nt	nt	nt	nt	nt
O=C1OC(NC(=O)c2ccccc2)C(n2cc(CO)nn2)=C1Cl (configuration not stated)	0.9	-3.6	64.3*	5.4	90.3*	102.6*
Nc1sccc1C(=O)N1CCN(c2ccccc2)CC1	nt	nt	29.9*	nt	1.1	42.3*
Cc1cc(Br)c2c(c1)/C(=C/C(=O)c1cccs1)C(=O)N2	nt	-2.5	10.1	8.6	nt	nt
O=C(C[C@@H]1CC[C@@H]2[C@H](COC[C@@H](O)CN2C(=O)c2ccccc2)O1)N1CCOCC1	-0.5	nt	nt	nt	nt	nt
CC(=O)OC1CCC2(C)C(CCC3C4CC=C(C(C)=O)C4(C)OC(=O)CC32)C1 (configuration not stated)	nt	nt	60.6*	nt	88.2*	93.2*
COc1ccc(S(=O)(=O)N2c3ccc(F)cc3CCC2C)cc1 (configuration not stated)	8.3	6.5	-5.9	5.4	nt	nt
Cc1ccc(N=C2NC(=O)/C(=C\c3ccco3)S2)cc1	3.7	27.2	9.8	7.0	nt	nt
O=[N+]([O-])c1ccc(C2CC(c3ccccc3)=Nc3ccccc3S2)cc1 (configuration not stated)	-9.6	3.7	79.1*	6.2	25.9*	88.5*
CNC(=O)C[C@@H]1CC[C@@H]2[C@@H](COc3ccc(NC(=O)Nc4cccc(F)c4)cc3C(=O)N2C)O1	-9.3	nt	nt	nt	nt	nt
Cc1ccc(S(=O)(=O)c2c(N)n(Cc3ccco3)c3nc4ccccc4nc23)cc1C	-2.7	-3.6	28.2*	-9.0	52.0*	48.2*
Cc1ccc(NC(CC(=O)c2ccccc2)C(=O)O)cc1Cl (configuration not stated)	10.5	-6.5	28.9*	1.6	-2.0	40.0*
SMILES	FN deposit inh	APOBEC3A inh	ABHD5-PLIN5 inh	A3G deaminase	ABHD5 PLIN5 conf	HNF4 counter
CC(=O)N(C)C[C@@H]1Oc2ccc(N(C)C)cc2C(=O)N(C)C[C@H]1C	-12.6	nt	nt	nt	nt	nt
COc1ccc(C=C(C(=O)c2ccccc2)C(=O)c2ccccc2)cc1	-2.2	nt	60.2*	nt	60.5*	55.6*
O=C(N/N=C/C=C/c1ccco1)c1ccccc1Cl	-2.8	5.8	32.7*	-0.2	32.3*	37.2*
Clc1cccc(Cc2c(-c3ccco3)nc3ccc(Cl)cn23)c1	9.6	nt	71.2*	nt	86.0*	102.2*
COc1cc(C=C2C(=O)C=CC2=O)ccc1O	28.6	nt	99.2*	nt	94.4*	107.6*
COc1ccc(C(=O)CC(SCC(NC(C)=O)C(=O)O)c2ccc(Cl)cc2)cc1OC (configuration not stated)	5.7	-4.6	38.1*	-9.6	23.5*	19.5*
C(=C\c1ccc(C2[C@@H]3CN(Cc4cccnc4)C[C@H]2N3)cc1)/c1ccccc1 (some centres not stated)	-10.2	nt	nt	nt	nt	nt
C[C@H]1C/C=C\C[C@@H](c2ccc3c(c2)OCO3)NC(=O)[C@H](c2ccccc2)CC(=O)N1	-11.7	nt	nt	nt	nt	nt
C[C@@H]1CN([C@@H](C)CO)C(=O)c2cc(C#CC3CC3)cnc2O[C@H]1CN(C)C(=O)CC1CC1	-8.6	nt	nt	nt	nt	nt
O=C(C1CCCC1)N1[C@H](CO)[C@H](c2ccccc2)C12CN(CCC(F)(F)F)C2	-19.6	nt	nt	nt	nt	nt
Cn1cnc(S(=O)(=O)N2CCN(c3ccc(Cl)cc3)CC2)c1	5.4	-2.7	-4.2	-7.8	nt	nt
CC(=O)C(=Cc1cccc(C#N)c1)C(=O)c1ccccc1	6.4	nt	61.5*	nt	94.8*	86.7*
COc1cccc(S(=O)(=O)N2C[C@@H]3N[C@H](C2)C3c2ccc(-c3ccc(C(=O)N(C)C)cc3)cc2)c1 (some centres not stated)	4.7	nt	nt	nt	nt	nt
CCCC1=C(C(=O)OCC)C(c2ccco2)n2ncnc2N1 (configuration not stated)	-7.7	-1.6	0.5	-2.2	nt	nt
N#C/C(=C/c1ccc(N2CCOCC2)o1)c1nc2ccccc2[nH]1	nt	-26.8	27.3*	-56.6	31.9*	50.2*
C[C@@H]1CN([C@@H](C)CO)C(=O)c2cc(NC(=O)c3ccncc3)ccc2O[C@@H]1CN(C)S(=O)(=O)c1cn(C)cn1	-1.1	nt	nt	nt	nt	nt
Cc1ccccc1NC(=O)CSc1nnc(-c2ccco2)c(-c2ccco2)n1	nt	83.4	18.6	64.0	nt	nt
CC=Cc1ccc2n(c1=O)C[C@@H]1[C@@H](CO)[C@H](C(=O)N3CCc4ccccc4C3)[C@H]2N1Cc1cocn1 (mixture of isomers)	-8.4	nt	nt	nt	nt	nt
C[C@@H]1CCCCO[C@@H](CN(C)C(=O)NC2CCCCC2)[C@@H](C)CN([C@@H](C)CO)C(=O)c2cc(NC(=O)c3ccccc3)ccc2O1	4.4	nt	nt	nt	nt	nt
CCCCn1c(=O)cc(N2CCOCC2)[nH]c1=O	6.0	-2.9	25.3*	0.3	2.5	1.9
CO[C@H]1CC[C@H]2CCOc3ccc(C#N)cc3C(=O)N(C)C[C@@H](OC)[C@H](C)C(=O)N(C)C[C@@H]1O2	-13.6	nt	nt	nt	nt	nt
Cc1ccc(Cc2c(-c3ccco3)nc3c(C)cc(Br)cn23)cc1	4.9	nt	63.7*	nt	48.2*	65.9*
COc1cccc(/C=C2/CCC(CN(C)C)C2=O)c1 (configuration not stated)	-1.1	nt	58.1*	nt	101.0*	103.5*
CC(C)C[C@H]1COCn2nncc2CC[C@H](Cc2ccccc2)C(=O)N1	-9.2	nt	nt	nt	nt	nt
C#CCOCCOCCOCCNc1nc(N2CCN(C(=O)CCCCCCCCCCNC(=O)[C@H](CCCN=C(N)N)n3cc(C[C@@H](C)CC)nn3)CC2)nc(N2CCN(C(=O)CCCCCCCCCCNC(=O)[C@@H]([C@H](C)CC)n3cc(CCCCCN)nn3)CC2)n1	nt	1.6	nt	3.9	nt	nt
